KB, KA and Intrinsic activity data for six molecules are collected here from ChEMBL document CHEMBL1121816, “Adrenoceptor blocking agents. Compounds related to metoprolol” (1981).

The species named for one assay is Felis catus. Put plainly: Antagonistic effect of compound on peripheral vascular resistance was measured as KB in cats. It is filed as functional. In outline: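 Reserpinized (5 mg/kg, 18 h prior), pentobarbital-anesthetized, vagotomized, ventilated cats. One hind leg perfused with the animal's own blood via the femoral artery at a constant flow above 10 mL/min; resistance read as perfusion pressure. Compound infused iv for 10 min in five stepwise concentrations, each followed by ia isoprenaline at about 80%-maximal dose. KB assumes competitive antagonism.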

Assay [1] deals with Beta-1 adrenergic receptor (Homo sapiens) (UniProt P08588). Put plainly: Agonistic effect of compound against beta-1-adrenergic receptor given as geometric mean (KA) of effect on heart rate. It is filed as functional. Particulars: Felis catus. The method, boiled down:
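Cats of either sex (2.6–3.2 kg), starved 24 h, given reserpine 5 mg/kg 18 h before; pentobarbital 30 mg/kg ip, then 0.1 mg/min/kg infusion; ventilated, bilaterally vagotomized. Heart rate triggered from carotid pressure. Compound infused iv for 10 min at 1.0 mL/min in five rising concentrations. KA taken as the dose giving a semimaximal heart-rate increase.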

The target is the same in assay [2]. Put plainly: Intrinsic activity of compound against beta-1-adrenergic receptor given as percent of maximal heart rate by iv injection of supramaximal doses of isoprenaline (IPR). The following applies: Felis catus. It is filed as functional, organism-based.

Beta-1 adrenergic receptor (Homo sapiens), sequence (P08588 whole entry, looked up, the tested form may be a part): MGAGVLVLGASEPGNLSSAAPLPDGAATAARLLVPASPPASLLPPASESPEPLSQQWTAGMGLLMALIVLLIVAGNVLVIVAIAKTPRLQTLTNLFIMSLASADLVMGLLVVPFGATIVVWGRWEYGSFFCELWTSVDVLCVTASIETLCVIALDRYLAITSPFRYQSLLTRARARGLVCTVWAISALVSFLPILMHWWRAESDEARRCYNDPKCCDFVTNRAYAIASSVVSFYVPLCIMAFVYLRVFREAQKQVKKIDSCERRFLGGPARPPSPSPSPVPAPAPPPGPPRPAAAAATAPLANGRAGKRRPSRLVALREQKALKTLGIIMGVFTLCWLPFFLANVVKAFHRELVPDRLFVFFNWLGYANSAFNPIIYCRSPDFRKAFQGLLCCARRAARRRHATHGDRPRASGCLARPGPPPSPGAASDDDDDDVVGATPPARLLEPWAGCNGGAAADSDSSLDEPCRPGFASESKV

For the molecule `COCCc1ccc(OCC(O)CNC(C)C)cc1.Cl` (stereo unspecified), the KB in the assay filed under Felis catus is 0.87 µM/kg.
As to `COCCc1ccc(C(O)CNC(C)C)cc1.Cl` (stereo unspecified), the KA in assay [1] was 0.536 µM/kg. Moreover, the Intrinsic activity in assay [2] stood at 22.5%. In addition, in the assay filed under Felis catus, the KB is 23.6 µM/kg.
The matching figures for `COc1ccc(OCC(O)CNC(C)C)cc1.Cl` (stereo unspecified): 0.119 µM/kg, 81.2% and 3.42 µM/kg.
As to `COCc1ccc(CC(O)CNC(C)C)cc1.Cl` (stereo unspecified), in the assay filed under Felis catus, the KB came to 6.1 µM/kg.
In the assay filed under Felis catus, `Cc1ccc(OCCC(O)CNC(C)C)cc1.Cl` (stereo unspecified) gave a KB of 1.82 µM/kg.
For the molecule `COc1ccc(CCC(O)CNC(C)C)cc1.Cl` (stereo unspecified), in assay [2], the Intrinsic activity amounted to 4.5%. The KB in the assay listed under Felis catus worked out at 30.8 µM/kg.
